A selection: hits, their analogues and other compounds. The true share with any hit is near 1.7%.
SR-BI DiI-HDL act: activators of SR-BI mediated HDL lipid uptake; CHO ldlA[mSR-BI] cells, DiI-HDL uptake fluorescence, 3 h; 100 = double the neutral-control signal; activation, % at 12.5 µM; actives 0.096% (n = 320,000);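 active means mean replicate activation of at least 60% and every replicate at or above 60%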;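 further: 0% = median plate neutral-control signal and 100% = twice that signal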
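Assay system: LDL receptor-deficient CHO ldlA cells overexpressing murine SR-BI / Medium: BSA-supplemented, HEPES-buffered Ham's F12, pH 7.4 / Probe or stimulus: DiI-labelled HDL at 10 µg/mL final / Timing: compound with DiI-HDL co-incubation, 3 h at 37 °C / Technique: bottom-read cell fluorescence after medium removal, ex 550/em 595 nm / Measure: HDL uptake via cellular fluorescence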
Statin myotox sup: suppressors of simvastatin-induced myotoxicity in C2C12 myotubes; actives 0.78% (n = 330,000); rescue of ATP level, % at 7.49 µM; ATP luminescence, 48 h; scaled: DMSO 0, geranylgeraniol control 100;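 active means mean ATP rescue above about 67%, or every replicate alone reaching that limit, limit read from the data, passing the limit was not always enough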;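 further: myotubes were challenged with 10 µM simvastatin during compound exposure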
Vif imaging: inhibitors of HIV Vif | HEK293T cells, Vif self-association by quenched fluorescence, imaging, 24 h | AID 602346 | actives 0.35% (n = 340,000) | inhibition, % at 7.49 µM; in the data active means inhibition above about 50%, passing the limit was not always enough
SR-BI HDL uptake: mouse SR-BI HDL lipid transfer inhibition; Q61009; ldlA[mSR-BI] CHO cells, DiI-HDL uptake fluorescence, 3 h; inhibition, % at 12.5 µM; actives 0.96% (n = 320,000); AID 488896;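 active means mean replicate inhibition of at least 70% and a set share of replicates each scoring 70 or more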;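 further: 0% = median of neutral control wells and 100% = median of positive control wells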
Target sequence (Q61009 whole entry, looked up): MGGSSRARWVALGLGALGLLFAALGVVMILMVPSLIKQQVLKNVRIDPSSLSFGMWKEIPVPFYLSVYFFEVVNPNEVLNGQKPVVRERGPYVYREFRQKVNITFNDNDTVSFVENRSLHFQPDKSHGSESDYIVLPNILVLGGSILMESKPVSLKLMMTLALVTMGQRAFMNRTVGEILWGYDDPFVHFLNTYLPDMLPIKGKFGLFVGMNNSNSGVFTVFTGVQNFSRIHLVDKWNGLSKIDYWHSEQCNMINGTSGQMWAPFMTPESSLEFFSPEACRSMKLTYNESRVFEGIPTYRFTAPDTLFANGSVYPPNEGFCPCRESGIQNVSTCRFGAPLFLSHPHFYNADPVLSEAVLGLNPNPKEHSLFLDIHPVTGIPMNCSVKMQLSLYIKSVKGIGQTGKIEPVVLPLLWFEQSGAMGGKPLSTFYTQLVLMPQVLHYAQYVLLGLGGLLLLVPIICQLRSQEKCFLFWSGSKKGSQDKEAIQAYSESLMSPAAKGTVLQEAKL
Active calls of the source: *; i = inactive; x = no result shown.

SMILES | SR-BI DiI-HDL act | Statin myotox sup | Vif imaging | SR-BI HDL uptake
C=CC(C)(C)c1c(O)c(CC=C(C)C)c(O)c2c(=O)c3ccc(O)c(O)c3oc12 | -122.6 | -1.0 | -31.1 | 122.6*
CCC(=O)N1CCc2cc(S(=O)(=O)CCC(=O)N3CCc4ccccc4C3)ccc21 | 24.6 | 76.3* | 1.8 | -24.6
C[C@@H]1CCCCO[C@@H](CN(C)S(C)(=O)=O)[C@H](C)CN([C@@H](C)CO)C(=O)c2cc(NC(=O)C3CCCCC3)ccc2O1 | x | 26.5 | x | x
Cc1cc(/C=N/NC(=O)c2ccncc2)c(C)n1-c1cccc(C(F)(F)F)c1 | -74.2 | x | -5.5 | 74.2*
C[C@H](CO)N1C[C@H](C)[C@@H](CN(C)Cc2ccc(C(F)(F)F)cc2)OCCCC[C@H](C)Oc2ccc(NS(=O)(=O)c3cccs3)cc2C1=O | x | -61.8 | x | x
Cc1ccc(Nc2nnc(-c3ccc(N4CCOCC4)c([N+](=O)[O-])c3)c3ccccc23)cc1 | -68.7 | x | 1.7 | 68.7
C[C@@H]1CN([C@H](C)CO)C(=O)c2cc(C#CC3CCCCC3)cnc2O[C@@H]1CN(C)S(=O)(=O)c1ccccc1 | x | -10.8 | x | x
Cc1[nH]c2ccccc2c1/C=N/Nc1ccc([N+](=O)[O-])cc1 | -128.1 | x | i | 128.1*
COc1cccc(-c2cnc3c(c2)C(=O)N([C@@H](C)CO)C[C@@H](C)[C@@H](CN(C)Cc2ccc(F)cc2)O3)c1 | x | -1.9 | x | x
CCOC(=O)C1(CCc2ccccc2)CCN(C(=O)C2CCOCC2)CC1 | -80.3 | 6.5 | -3.1 | 80.3*
O=C(Nc1ccc(F)cc1F)NC1CC(=O)N(Cc2ccccc2)C1 (configuration not stated) | x | 85.9* | -2.8 | x
Cc1ccc2cc(CN(Cc3ccco3)C(=O)c3ccccc3)c(=O)[nH]c2c1C | -24.1 | 137.4* | -6.6 | 24.1
Cc1ccc(N2/C(=N/c3nc(C)cc(C)n3)NC(=O)CC2C(=O)O)cc1 (configuration not stated) | -2.6 | 1.0 | -3.7 | 2.6
COc1ccc(-c2cc(C(=O)Nc3nc4ccccc4s3)c3ccccc3n2)cc1OC | -74.7 | 2.0 | -4.7 | 74.7*
COCCN(C(=O)CCC(=O)Nc1nccs1)C(C(=O)NC(C)(C)C)c1ccc(F)cc1 (configuration not stated) | -2.0 | 3.6 | -3.1 | 2.0
O=c1[nH]c(-c2ccncc2)nc2ccccc12 | 11.6 | 9.9 | x | -11.6
Cc1ccc(S(=O)(=O)N(C)C[C@@H]2Oc3c(NC(=O)Nc4c(C)noc4C)cccc3C(=O)N([C@@H](C)CO)C[C@H]2C)cc1 | x | -0.6 | x | x
O=C(COC(=O)c1cc(S(=O)(=O)N2CCOCC2)ccc1F)c1ccc[nH]1 | -25.0 | x | 53.3* | 25.0
CCOc1ccc(NC(=O)CN(C)C(=O)c2ccc(N3CCCCCC3)c([N+](=O)[O-])c2)cc1OCC | -86.2 | -31.5 | -10.5 | 86.2*
COc1ccc(C(C)=O)cc1COC(=O)c1ccc(C)c(S(=O)(=O)N2CCOCC2)c1 | -70.5 | 0.6 | -6.5 | 70.5*
Cc1ccc(N2N=C(C(=O)O)CCC2=O)cc1Cl | 2.2 | 123.7* | -14.9 | -2.2
O=S(=O)(c1ccccc1)c1nc(-c2ccco2)oc1N1CCCCCC1 | -12.5 | 105.1* | -3.8 | 12.5
CCOc1ccccc1Nc1nnc(SCC(=O)Nc2nc(-c3ccc(OC)cc3)cs2)s1 | -76.1 | 14.6 | -4.7 | 76.1*
Cc1cccc(N2CCN(C(=O)c3cc4ccccc4oc3=O)CC2)c1C | -3.2 | -4.3 | 68.1* | 3.2
O=C(C[C@@H]1CC[C@@H](NC(=O)Cc2cccnc2)[C@@H](CO)O1)NCc1ccc2c(c1)OCO2 | x | -0.3 | x | x
SMILES | SR-BI DiI-HDL act | Statin myotox sup | Vif imaging | SR-BI HDL uptake
CN1[C@@H]2Cn3c(ccc(C4=CCCC4)c3=O)[C@H]1[C@@H](C(=O)NC1Cc3ccccc3C1)[C@@H]2CO | x | -1.0 | x | x
COc1ccc(CN(C)C[C@@H]2Oc3c(NC(=O)c4ccncc4)cccc3C(=O)N([C@@H](C)CO)C[C@H]2C)cc1 | x | -1.5 | x | x
COc1ccc(CNC(=O)C[C@@H]2CC[C@@H](NS(=O)(=O)c3cccc(OC)c3)[C@H](CO)O2)cc1 | x | 2.9 | x | x
CC(C)(C)OC(=O)N1CCC(C(=O)N[C@H](Cc2ccccc2)C(=O)O)CC1 | -6.9 | -1.6 | -7.0 | 6.9
CCOc1ccc(-c2nc(CSCC(=O)NCc3ccco3)c(C)o2)cc1 | -11.6 | 110.9* | -4.8 | 11.6
CC(C)CCNc1ncnc2c1nnn2Cc1ccccc1 | 7.8 | -3.7 | 1.8 | -7.8
O=C(N/N=C/c1cn(-c2cccs2)nc1-c1ccccc1)c1ccccc1Br | 3.8 | x | -4.2 | -3.8
COc1cccc(OC)c1C(=O)NNC(=O)c1cccc(COc2ccc3c(c2)CCC3)c1 | -75.6 | x | -8.9 | 75.6*
Cc1nn(Cc2ccccc2Cl)c(C)c1NC(=O)c1cc(-c2ccc(F)cc2)on1 | -80.4 | -14.0 | 13.8 | 80.4*
COc1ccccc1C(=O)Nc1ccc2c(c1)C(=O)N(C)C[C@@H](OC)[C@H](C)CN(CC1CC1)[C@H](C)CO2 | x | 38.6 | x | x
COc1ccc(C2C(C(C)=O)=C(O)C(=O)N2CCCn2ccnc2)cc1 (configuration not stated) | 45.7 | 3.2 | 16.8 | -45.7
C[C@@H]1CN([C@H](C)CO)C(=O)Cc2cc(NC(=O)Cc3ccccc3)ccc2O[C@H]1CN(C)Cc1ccc(Cl)c(Cl)c1 | x | 44.6 | x | x
CCCN(C)C[C@H]1Oc2ncc(C#CCN(C)C)cc2C(=O)N([C@H](C)CO)C[C@@H]1C | x | -7.7 | x | x
CCN(CC)CCNC(=O)C12CC3CC(CC(C3)C1)C2 | -12.2 | 15.6 | -10.2 | 12.2
COCCCN1C(=O)C(CC(=O)NCc2cccc3ccccc23)CC(C(=O)N2CCOCC2)=C1C (configuration not stated) | x | 0.0 | 66.8* | x
COc1ccc(NC(=O)Nc2ccc3c(c2)CC(=O)N([C@H](C)CO)C[C@H](C)[C@H](CN(C)C(=O)Nc2ccccc2)O3)cc1 | x | 1.9 | x | x
CCOc1cccc(-c2c(C(=O)N/N=C/c3sccc3C)nnn2-c2nonc2N)c1 | -66.0 | 35.4 | -15.3 | 66.0
Cc1ccc(S(=O)(=O)Nc2ccc3c(c2)CC(=O)N([C@@H](C)CO)C[C@@H](C)[C@H](CN(C)Cc2ccccc2)O3)cc1 | x | 14.5 | x | x
Cc1ccc(S(=O)(=O)N2CCOCC2)cc1C(=O)OCC(=O)N1CCc2ccccc2C1 | -76.2 | x | 8.8 | 76.2*
Cc1cc(Nc2nc3ccccc3nc2Cl)n(-c2ccc([N+](=O)[O-])cc2)n1 | -79.2 | x | -7.6 | 79.2*
C[C@@H]1CN([C@@H](C)CO)C(=O)c2cccc(NC(=O)C3CCOCC3)c2O[C@H]1CN(C)Cc1ccncc1 | x | -12.9 | x | x
CCOc1ccc(C(=O)Nc2cccc([N+](=O)[O-])c2)cc1Br | -72.3 | -10.6 | -11.1 | 72.3*
COc1ccc(-c2nnc(-c3cc(OC)c(OC)c(OC)c3)o2)cc1OC | -76.4 | -12.2 | x | 76.4*
Oc1nc(Nc2ccc(F)cc2)sc1/C=C1\C=Nc2ccccc21 | x | x | 0.7 | x
CCOc1ccccc1/C=N/NC(=O)Cc1csc(Nc2cccc(C(F)(F)F)c2)n1 | x | 1.1 | -3.2 | x
O=C(Nc1ccc(S(=O)(=O)NC2=NCCCCC2)cc1)c1cccs1 | 31.1 | 33.4 | -1.3 | -31.1
CCCSc1nc2c(cnn2-c2ccc(C)c(C)c2)c(=O)[nH]1 | -8.1 | -16.6 | 6.8 | 8.1
CC(=O)c1c(C)[nH]c(C(=O)CSc2nnc(C3CCCCC3)n2N)c1C | x | 122.3* | -4.4 | 1.7
